Assay results from ChEMBL document CHEMBL1157144, “Novel 16-membered macrolides modified at C-12 and C-13 positions of midecamycin A1 and miokamycin. Part 1: Synthesis and evaluation of 12,13-carbamate and 12-arylalkylamino-13-hydroxy analogues” (2008).
Converted amounts (≈) assume the structure as drawn.

Assays:
Assay type in all cases: functional
Staphylococcus aureus [1] = assay: Antibacterial activity against standard Staphylococcus aureus after 20 hrs by agar dilution method
In short: (§1)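 Agar dilution MIC. The inoculum came from a seed culture in Sensitivity test broth. A 5 µl portion of a cell suspension of about 10^6 CFU/ml was inoculated onto Sensitivity disk agar supplemented with 5% horse blood. Plates were incubated at 37 °C for 20 h, then MIC was read.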

Staphylococcus aureus [2] = assay: Antibacterial activity against susceptible Staphylococcus aureus after 20 hrs by agar dilution method; in short: as §1
Staphylococcus aureus [3] = assay: Antibacterial activity against ermA-constitutive resistant Staphylococcus aureus after 20 hrs by agar dilution method; in short: as §1
Staphylococcus aureus [4] = assay: Antibacterial activity against ermB-inducible resistant Staphylococcus aureus after 20 hrs by agar dilution method; in short: as §1
Staphylococcus aureus [5] = assay: Antibacterial activity against ermC-inducible resistant Staphylococcus aureus after 20 hrs by agar dilution method; in short: as §1
Streptococcus pneumoniae [6] = assay: Antibacterial activity against susceptible Streptococcus pneumoniae after 20 hrs by agar dilution method
In short: (§2)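 MIC by agar dilution. Strains grown on blood agar plates for seed culture. About 5 µl of a suspension of roughly 10^6 CFU/ml spotted onto Sensitivity disk agar with 5% horse blood. Plates incubated at 37 °C for 20 h, then MIC read.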

Streptococcus pneumoniae [7] = assay: Antibacterial activity against ermB-constitutive resistant Streptococcus pneumoniae after 20 hrs by agar dilution method
In short: (§3)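 Agar dilution MIC. Streptococcal strains were pre-cultured on blood agar plates. A 5 µl portion of a cell suspension of about 10^6 CFU/ml was inoculated onto Sensitivity disk agar supplemented with 5% horse blood. Plates were incubated at 37 °C for 20 h, then MIC was read.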

Streptococcus pneumoniae [8] = assay: Antibacterial activity against ermB-inducible resistant Streptococcus pneumoniae after 20 hrs by agar dilution method; in short: as §3
Streptococcus pneumoniae [9] = assay: Antibacterial activity against mefE efflux-resistant Streptococcus pneumoniae after 20 hrs by agar dilution method; in short: as §3
Streptococcus pyogenes [10] = assay: Antibacterial activity against standard Streptococcus pyogenes after 20 hrs by agar dilution method; in short: as §2
Streptococcus pyogenes [11] = assay: Antibacterial activity against ermB-constitutive resistant Streptococcus pyogenes after 20 hrs by agar dilution method; in short: as §3
Streptococcus pyogenes [12] = assay: Antibacterial activity against mefE efflux-resistant Streptococcus pyogenes after 20 hrs by agar dilution method; in short: as §3
Moraxella catarrhalis = assay: Antibacterial activity against standard Moraxella catarrhalis after 20 hrs by agar dilution method; in short: as §2
Haemophilus influenzae [13] = assay: Antibacterial activity against standard Haemophilus influenzae after 20 hrs by agar dilution method; in short: as §2
Haemophilus influenzae [14] = assay: Antibacterial activity against susceptible Haemophilus influenzae after 20 hrs by agar dilution method; in short: as §2

## CCC(=O)O[C@@H]1CC(=O)O[C@H](C)C/C=C/C=C/[C@H](OC(C)=O)[C@H](C)C[C@H](CC=O)[C@H](O[C@@H]2O[C@H](C)[C@@H](O[C@H]3C[C@@](C)(OC(C)=O)[C@@H](OC(=O)CC)[C@H](C)O3)[C@H](N(C)C)[C@H]2O)[C@H]1OC [MIOCAMYCIN]
Staphylococcus aureus [1]
  MIC: 0.2 µg/mL (≈ 0.223 µM)
Staphylococcus aureus [2]
  MIC: 0.78 µg/mL (≈ 0.869 µM)
Staphylococcus aureus [3]
  MIC: > 100 µg/mL
Staphylococcus aureus [4]
  MIC: 1.56 µg/mL (≈ 1.74 µM)
Staphylococcus aureus [5]
  MIC: 0.78 µg/mL (≈ 0.869 µM)
Streptococcus pneumoniae [6]
  MIC: 0.1 µg/mL (≈ 0.111 µM)
Streptococcus pneumoniae [7]
  MIC: > 100 µg/mL
Streptococcus pneumoniae [8]
  MIC: 6.25 µg/mL (≈ 6.96 µM)
Streptococcus pneumoniae [9]
  MIC: 0.2 µg/mL (≈ 0.223 µM)
Streptococcus pyogenes [10]
  MIC: 0.1 µg/mL (≈ 0.111 µM)
Streptococcus pyogenes [11]
  MIC: > 100 µg/mL
Streptococcus pyogenes [12]
  MIC: 0.2 µg/mL (≈ 0.223 µM)
Moraxella catarrhalis
  MIC: 0.78 µg/mL (≈ 0.869 µM)
Haemophilus influenzae [13]
  MIC: 3.13 µg/mL (≈ 3.49 µM)
Haemophilus influenzae [14]
  MIC: 25 µg/mL (≈ 27.8 µM)
